Measurements from ChEMBL document CHEMBL4321816, “Identification of 2,6-Disubstituted 3H-Imidazo[4,5-b]pyridines as Therapeutic Agents for Dysferlinopathies through Phenotypic Screening on Patient-Derived Induced Pluripotent Stem Cells” (J Med Chem, 2019).
In brackets after ≈: the same amount, converted by molar mass. Activity calls are given as the source filed them. No cut-off for these calls is given here.

Tests used:
[1] = (§1) Anti-dysferlinopathy activity in human dermal myocytes derived from dysferlinopathy patient dermal fibroblast iPSC harboring dysferlin c.2997 G > T (p. W999C)/c.1958G deletion mutant assessed as increase in dysferlin expression incubated for 24 hrs by immunostaining assay; assay type: functional
Method in brief: (§2)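 iPSCs from a dysferlinopathy patient's dermal fibroblasts carrying a stably transfected Tet-MyoD1 vector. Differentiated to myocytes by doxycycline (1 µg/mL) MyoD induction, then treated on day 7 for 24 h at 0.003–10 µM (0.1% DMSO final). Fixed, immunostained for dysferlin and MHC, and imaged. Read-out: 488 nm intensity in the dysferlin/MHC double-positive area. EC150 is the concentration giving 50% increase over median DMSO wells, from a 4-parameter logistic fit.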

Sus scrofa = species: Sus scrofa; assay: Competitive inhibition of porcine tubulin alpha/beta at 10 to 100 uM preincubated 30 mins followed by addition of N-(2-(3-(But-3-yn-1-yl)-3H-diazirin-3-yl)ethyl)-5-(2-(phenoxymethyl)-3H-imidazo[4,5-b]pyridin-6-yl)thiophene-3-carboxamide and measured after 15 mins by SDS-PAGE based fluorescence assay
Method in brief: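 Porcine brain tubulin at 25 µg/mL in HEPES isotonic buffer (pH 7.4) pre-incubated 30 min at room temperature with DMSO or compound (1–10 mM DMSO stocks). […] Labeled tubulin was tagged with TAMRA-azide by click reaction, run on SDS-PAGE and scanned for fluorescence, with Coomassie staining for total tubulin.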

Homo sapiens = species: Homo sapiens; assay: as §1; assay type: functional; method in brief: as §2
[2] = Permeability of compound in pH 7.4 in PRISMA HT buffer at 10 umol/L incubated for 3 hrs by LC/MS/MS based PAMPA assay; assay type: ADME; conditions: read-out: permeability
Method in brief: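 PAMPA: donor wells held PRISMA HT buffer (pH 7.4) with 10 µmol/L compound, and the acceptor filter was coated with GIT-0 lipid over sink buffer. Incubated 3 h at room temperature, then compound in donor and acceptor wells measured by LC/MS/MS.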

[3] = Aqueous solubility in pH 6.8 by HPLC analysis; assay type: physicochemical; conditions: buffer
Method in brief: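 Compound added from DMSO solution to aqueous buffer at pH 6.8 and incubated. Precipitate removed by filtration. Dissolved compound in the filtrate quantified by plate reader or HPLC.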

HepG2 = assay: Cytotoxicity against human HepG2 cells assessed as reduction in cell viability after 24 hrs by Cell Titer Glo assay; assay type: cell-based; conditions: HepG2, 24 h
Method in brief: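 HepG2 cells in DMEM high glucose with 10% FBS were seeded at 5000 cells/well and grown ~24 h. Compounds were then added for 24 h at 37 °C/5% CO2, and viability read by CellTiter-Glo luminescence. Controls were DMSO wells and medium-only wells. IC50 was taken from a sigmoidal fit of % inhibition.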

CNC(=O)c1csc(-c2cnc3[nH]c(COc4ccccc4)nc3c2)c1
EC150 [1]: 0.11 µM

Cc1ccsc1-c1cnc2[nH]c(CCc3ccc(F)cc3)nc2c1
EC150 [1]: 0.11 µM

Fc1ccc(CCc2nc3cc(-c4cccs4)cnc3[nH]2)cc1
EC150 [1]: 0.15 µM

COC(=O)Nc1nc2cc(C(=O)c3cccs3)ccc2[nH]1 [NOCODAZOLE]
EC150 [1]: 1 µM | inhibition (Sus scrofa): Active

c1ccc(-c2nc3cc(-c4ccco4)cnc3[nH]2)cc1
EC150 [1]: >10 µM

Cc1c(-c2cccs2)cnc2[nH]c(CCc3ccc(F)cc3)nc12
EC150 [1]: 0.37 µM

Cc1ccc(CCc2nc3cc(-c4ccco4)cnc3[nH]2)cc1
EC150 [1]: >10 µM

CC(C)c1ccsc1-c1cnc2[nH]c(COc3ccccc3)nc2c1
EC150 [1]: 0.012 µM

Cc1ccc(-c2cnc3[nH]c(CCc4ccc(F)cc4)nc3c2)s1
EC150 [1]: 6.3 µM

c1ccc(OCc2nc3cc(-c4cccs4)cnc3[nH]2)cc1
EC150 [1]: 0.039 µM | inhibition (Sus scrofa): Active

c1ccc(Cc2nc3cc(-c4ccco4)cnc3[nH]2)cc1
EC150 [1]: >10 µM

CC[C@]1(O)C[C@@H]2CN(CCc3c([nH]c4ccccc34)[C@@](C(=O)OC)(c3cc4c(cc3OC)N(C)[C@H]3[C@@](O)(C(=O)OC)[C@H](OC(C)=O)[C@]5(CC)C=CCN6CC[C@]43[C@@H]65)C2)C1 [VINBLASTINE]
EC150 [1]: 0.074 µM | inhibition (Sus scrofa): inactive

Clc1ccc(CCc2nc3cc(-c4ccco4)cnc3[nH]2)cc1
EC150 [1]: 4.3 µM

COc1cc2c(c(OC)c1OC)-c1ccc(OC)c(=O)cc1[C@@H](NC(C)=O)CC2
inhibition (Sus scrofa): Active

Cc1nc2[nH]c(CCc3ccc(F)cc3)nc2cc1-c1cccs1
EC150 [1]: >10 µM

FC(F)(F)c1ccc(CCc2nc3cc(-c4ccco4)cnc3[nH]2)cc1
EC150 [1]: >10 µM

Cc1csc(-c2cnc3[nH]c(CCc4ccc(F)cc4)nc3c2)c1
EC150 [1]: 1.9 µM

c1ccc(CCc2nc3cc(-c4ccco4)cnc3[nH]2)cc1
EC150 [1]: 5.9 µM | Activity (Homo sapiens): Dose-dependent effect | Papp at 3 h, 10 µM [2]: 33.2 ×10⁻⁶ cm/s | solubility [3]: 6.4 µg/mL (≈ 22.1 µM) | IC50 (HepG2): > 100 µM

Clc1ccccc1CCc1nc2cc(-c3ccco3)cnc2[nH]1
EC150 [1]: >10 µM

Clc1cccc(CCc2nc3cc(-c4ccco4)cnc3[nH]2)c1
EC150 [1]: >10 µM

Fc1ccc(CCc2nc3ncc(-c4cccs4)cc3o2)cc1
EC150 [1]: >10 µM

Fc1ccc(CCc2nc3cc(-c4cccs4)cnc3o2)cc1
EC150 [1]: >10 µM

N#Cc1ccc(CCc2nc3cc(-c4ccco4)cnc3[nH]2)cc1
EC150 [1]: >10 µM

C#CCCC1(CCNC(=O)c2csc(-c3cnc4[nH]c(COc5ccccc5)nc4c3)c2)N=N1
EC150 [1]: 0.37 µM

COCCOCCNC(=O)c1csc(-c2cnc3[nH]c(COc4ccccc4)nc3c2)c1
EC150 [1]: 0.4 µM

CC(=O)O[C@H]1C(=O)[C@@]2(C)[C@H]([C@H](OC(=O)c3ccccc3)[C@]3(O)C[C@H](OC(=O)[C@H](O)[C@@H](NC(=O)c4ccccc4)c4ccccc4)C(C)=C1C3(C)C)[C@]1(OC(C)=O)CO[C@@H]1C[C@@H]2O
inhibition (Sus scrofa): inactive

Fc1ccc(CCc2nc3cc(-c4cccs4)ccc3[nH]2)cc1
EC150 [1]: >10 µM

Fc1ccc(OCc2nc3cc(-c4cccs4)cnc3[nH]2)cc1
EC150 [1]: 0.067 µM

Fc1ccc(CCc2nc3cc(-c4ccccc4)cnc3[nH]2)cc1
EC150 [1]: 1.3 µM

Fc1ccc(CCc2nc3cc(-c4ccco4)cnc3[nH]2)cc1
EC150 [1]: 1 µM

CNC(=O)c1ccsc1-c1cnc2[nH]c(COc3ccccc3)nc2c1
EC150 [1]: >10 µM

COc1ccc(CCc2nc3cc(-c4ccco4)cnc3[nH]2)cc1
EC150 [1]: >10 µM
